Assay outcomes from PubChem BioAssay.
FLuc inhib CS – firefly luciferase enzyme inhibitors, primary screen, artefact control for luciferase-based inhibitor screens, biochemical, luminescence, ATPLite. 10 min. inhibition, % at 10 µM. 1.5% of 200,000 active;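 active = inhibition above about 50% when tested at 10 µM, limit read from the data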
Target sequence (P08659 whole entry, looked up): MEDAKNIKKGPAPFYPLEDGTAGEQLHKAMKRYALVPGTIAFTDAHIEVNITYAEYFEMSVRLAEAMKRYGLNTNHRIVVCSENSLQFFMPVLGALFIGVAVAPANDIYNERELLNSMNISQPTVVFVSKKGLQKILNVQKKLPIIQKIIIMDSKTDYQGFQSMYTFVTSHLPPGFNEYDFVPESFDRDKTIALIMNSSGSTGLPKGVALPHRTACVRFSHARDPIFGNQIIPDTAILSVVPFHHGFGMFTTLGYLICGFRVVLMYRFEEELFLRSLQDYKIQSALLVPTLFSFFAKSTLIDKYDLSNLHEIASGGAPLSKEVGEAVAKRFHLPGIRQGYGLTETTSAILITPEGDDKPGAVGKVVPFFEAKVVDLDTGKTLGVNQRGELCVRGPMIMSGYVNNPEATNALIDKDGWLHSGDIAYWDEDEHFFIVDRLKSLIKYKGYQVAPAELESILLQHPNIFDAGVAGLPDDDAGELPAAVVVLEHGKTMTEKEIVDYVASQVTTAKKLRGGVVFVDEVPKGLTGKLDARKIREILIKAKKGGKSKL
FLuc stim CS – FLuc activators, initial screening, artefact control for FLuc-dependent activation tests, biochemical, ATPlite luminescence; activation factor at 10 µM; 200,000 tested, under 10 active; AID 1027, 2008; Luciferin 4-monooxygenase (Photinus pyralis), P08659; ATPlite luciferase biochemical, 10 min; 0 = ATP-free wells, 1 = DMSO control;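 active = luciferase activation factor, scaled between plate controls, of at least 2 with compound at 10 µM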
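test system = cell-free luciferase reagent | medium = PBS as buffer for the ATP substrate | dosing = test compounds dosed from 2 mM stocks in 100% DMSO | incubation = 10 min at ambient temperature | detection = luminescence measurement of luciferase light output | benchmarks = low control with PBS replacing ATP, high control enzyme plus ATP without compound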
PPC-1+TRAIL kill – compounds killing PPC-1 cancer cells with TRAIL present, primary screen, TRAIL potentiator project, ATPLite luminescence, uHTS. PPC-1 cells + TRAIL, ATPLite viability luminescence. cell killing (% activity), % at 4 µM or 5 µM. 0.41% of 220,000 active. AID 1443, 2008;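 active = cell killing above 50% in the first pass at 4 µM, then a duplicate retest at 5 µM averaging 50% or more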;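 also: plate controls were cells with TRAIL plus DMSO for no effect and medium-only wells lacking cells for full effect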
C8 TRAIL sens – viability loss with TRAIL in NB7+C8 cells, primary screen, TRAIL sensitizer project, cell-based, ATPlite luminescence; inhibition (viability loss, TRAIL sensitization), % at 10 µM; 1% of 360,000 active; AID 624354, 2012;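 active = compounds causing at least 50% loss of cell viability in the single-dose screen, relative to plate controls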
* hit, by the source's call; nt = no result shown. Sampled rows, rich in hits. Any-hit rate of the full collection: about 1.6%.

SMILES | FLuc inhib CS | FLuc stim CS | PPC-1+TRAIL kill | C8 TRAIL sens
O=C(Nc1cccc(O)c1)c1cc(-c2ccco2)on1 | 76* | 0.2 | 26 | 1
CC(O)c1nc2ccccc2n1C/C=C/c1ccccc1 (configuration not stated) | -6 | 1.1 | -7 | -18
Cc1ccccc1NC(=O)c1nc(S(C)(=O)=O)ncc1Cl | nt | nt | nt | -1
CCCCC1CCC(C(=O)N(CCC(C)C)c2c(N)n(CCCC)c(=O)[nH]c2=O)CC1 (configuration not stated) | nt | nt | nt | 52*
Cc1ccc(NC(=O)c2nc(S(=O)(=O)Cc3ccccc3)ncc2Cl)cc1 | nt | nt | nt | 65*
Cc1oc2c(c(=O)c1C)C(=O)CC(c1ccccc1)C2 (configuration not stated) | 1 | 1 | -2 | 10
COC(=O)C(Cc1ccccc1)NC(=O)c1ccc(C)cc1 (configuration not stated) | 60* | 0.4 | nt | -6
COc1ccc2c(c1OC)C(=O)N1c3ccccc3COC21 (configuration not stated) | 72* | 0.3 | 25 | 47
CCN1CCN(c2ccc(NC(=O)CC3OC(=O)c4ccccc43)cc2C)CC1 (configuration not stated) | nt | nt | nt | -6
CCCCCCCCCCn1ccc(=N)cc1 | nt | nt | 47 | 55*
CCCCn1nc(C(=O)NCC2COc3ccccc3O2)c2ccccc2c1=O (configuration not stated) | nt | nt | nt | 15
COc1ccc(-c2cc(-c3cc(C)ccc3O)[nH]n2)cc1 | 6 | 0.9 | 4 | 44
CCOc1ccc(-n2c(SCC(=O)N3CCc4ccccc43)nnc2-c2c[nH]c3ccccc23)cc1 | -3 | 1 | 6 | 5
O=C(NCC1CC1)c1onc(CSc2ccncc2)c1C(=O)NCC1CC1 | nt | nt | 2 | 0
O=C(COC(=O)CC1CCCC1)Nc1ccc(Cl)cc1 | nt | nt | nt | -5
COc1cc(/C=N/Nc2nc3ccccc3[nH]2)cc(OC)c1O | 61* | 0.4 | 9 | 4
Cc1cccnc1NC(=O)CCCNC(=O)c1ccc(Cl)cc1 | nt | nt | nt | -15
C=C1CCc2c([nH]c3ccc(OCC(C)C)cc23)C1=O | nt | nt | nt | 89*
O=C1C(C=Nc2ccccc2)=C(O)c2ccccc21 | 86* | 0.1 | 29 | 50*
Cc1ccc(NC(=O)c2ccccc2F)nc1 | 52* | 0.5 | 9 | 15
COc1ccccc1CC(=O)Nc1ccc(S(=O)(=O)N2CC(C)CC(C)C2)cc1 (configuration not stated) | nt | nt | nt | 6
Cc1ccc(/C(N)=N/OC(=O)c2cccc(F)c2)cc1 | 61* | 0.4 | 28 | 85*
Cc1ccc2nc(-c3cc(-c4ccccc4)no3)cn2c1 | nt | nt | 33 | 57*
Cc1ccc(C)c(-c2nnc(NC(=O)c3ccco3)o2)c1 | nt | nt | nt | 25
CC1(C)CC(=O)N(c2ccc(Cl)cc2Cl)C(=O)C1 | nt | nt | nt | -8
SMILES | FLuc inhib CS | FLuc stim CS | PPC-1+TRAIL kill | C8 TRAIL sens
Cc1cc(C)c(C#N)c(SCc2cn3ccccc3n2)n1 | 4 | 1 | 68* | 1
COc1ccc(-c2nn(-c3ccccc3)cc2/C=N/N2C(=O)CSC2=S)cc1 | -6 | 1.1 | -12 | 69*
O=C1/C(=C/c2cccs2)COc2ccccc21 | 71* | 0.3 | 8 | 14
COC(=O)C[C@@H]1CC[C@@H](NS(=O)(=O)c2ccc(OC)cc2)[C@@H](CO)O1 | nt | nt | nt | -10
CCOC(=O)c1sc(=NC(=O)c2cccc(OC)c2)n(C)c1C | 14 | 0.9 | 24 | 3
COc1ccc(C(=O)N/C(=C/c2cccs2)c2nc3ccccc3[nH]2)cc1OC | -5 | 1 | -11 | -1
COc1ccccc1C(=O)Nc1nc2ccccc2s1 | nt | nt | nt | 91*
CCOc1ccc(NC(=O)Nc2ccccc2SC)cc1 | 50* | 0.5 | 24 | 43
CC(/C=N/NC(=O)c1cc(-c2ccc(C)o2)[nH]n1)=C\c1ccccc1 | 2 | 1 | 3 | 7
c1cncc(CNCc2ccco2)c1 | nt | nt | nt | -17
COc1ccc2nc(NC(=O)c3ccccc3F)sc2c1 | nt | nt | nt | 69*
Cn1cc(-c2csc(C(O)c3ccc(F)c(F)c3)n2)cn1 (configuration not stated) | nt | nt | nt | -15
O=c1c2[nH]c3ccccc3c2ncn1C1CCCCC1 | 32 | 0.7 | 16 | 69*
COc1cc(/C=N/NC(=O)c2cc(-c3cccn3C)n[nH]2)cc(OC)c1OC | -1 | 1 | -13 | 21
CCC(CC)C(=O)Nc1cccc(/C(C)=N\NC(=O)c2ccc(C)s2)c1 | 1 | 1 | 21 | -18
Oc1c(Cl)cc(Cl)cc1C=Nc1cc(C(F)(F)F)ccc1N1CCc2ccccc2C1 | nt | nt | 37 | 53*
CCOC(=O)N1C/C(=C\c2ccccc2)C(=O)/C(=C/c2ccccc2)C1 | nt | nt | 29 | 18
O=C(Nc1sc2c(c1C(=O)O)CCCCC2)c1ccccc1F | 61* | 0.4 | 42 | 20
CCc1c(C)c(C#N)c2nc3ccccc3n2c1Cl | -2 | 1 | 60* | nt
CCOc1ccc(NC(=O)c2ccco2)cc1 | 76* | 0.2 | 48 | 55*
CCN1C(=O)[C@H]2[C@H]3CN=C(SCc4ccc(C)cc4)N3[C@@](Cc3ccccc3)(C(=O)OC)[C@H]2C1=O | nt | nt | nt | -14
Cc1cc(C(=O)Nc2ccc3c(c2)OCCO3)c(C)o1 | 54* | 0.5 | 27 | 22
CN(C(=O)c1cccc(NC(=O)Cc2ccc(NC(=O)C3CCN(C(=O)CCc4ccccc4)CC3)cc2)c1)C1CCC1 | nt | nt | nt | 6
CCN(Cc1ccccc1)N=Nc1ccccc1 | nt | nt | nt | 8
O=c1c2ccccc2cnn1-c1ccc2ccccc2c1 | 64* | 0.4 | 7 | 51*
SMILES | FLuc inhib CS | FLuc stim CS | PPC-1+TRAIL kill | C8 TRAIL sens
O=C(CSc1ccc(S(=O)(=O)N2CCCC2)cn1)Nc1ccc([N+](=O)[O-])cc1C(F)(F)F | nt | nt | nt | -1
O=C(CCN1CCOCC1)NNC(=S)NC(=O)c1ccc(Br)cc1 | -7 | 1.1 | 12 | 2
COc1cccc(C(=O)Oc2c(CN3CCOCC3)cc(Cl)c3cccnc23)c1 | -6 | 1.1 | 15 | 46*
N#C/C(=C\c1cc(Cl)cc(Cl)c1O)C(=O)NC1CCCCC1 | -10 | 1.1 | 10 | 54*
Cc1nonc1C(=O)N/N=C/c1ccc(O)c(O)c1 | 4 | 1 | 7 | 15
CC1=NN(c2ccccc2)C(=O)/C1=C/c1c(O)n(-c2ccc(F)cc2)[nH]c1=O | 63* | 0.4 | 31 | 33
Cc1ccc(-c2cc3nc(-c4ccccc4)cc(N)n3n2)cc1 | 13 | 0.9 | 13 | -1
CCOC(=O)Cc1csc(SCC(=O)N2CCN(c3ccccc3)CC2)n1 | nt | nt | nt | 5
Nc1c(C(=O)Nc2nc3ccccc3s2)sc2nc(-c3cccs3)ccc12 | 16 | 0.8 | 24 | 96*
O=C(CCl)Nc1c(C(=O)Nc2ccc3c(c2)OCCO3)oc2ccccc12 | nt | nt | nt | 61*
CCOc1ccc(/C=N/Nc2ccccn2)cc1 | 82* | 0.2 | 45 | 59*
Cc1ccc(C(=O)/C=C\Nc2ccc(C)c(C)c2)cc1 | 29 | 0.7 | 31 | 31
Cc1ccc(N=Nc2ccc3ccccc3c2O)cc1 | nt | nt | nt | 75*
O=C(NCc1ccccc1)c1ccc(S(=O)(=O)NCc2ccco2)cc1 | nt | nt | nt | -18
